Assay outcomes from PubChem.
A selection: hits, their analogues and other compounds. The true share with any hit is near 1.8%.
DNMT1 inh: human DNMT1 methyltransferase inhibitors, primary screen, biochemical, molecular beacon, fluorescence, HinP1I cleavage, uHTS; AID 588458, 2011; inhibition (reported as % activation of signal), % at 10 µM; actives 0.83% (n = 360,000); in the data active means inhibition above about 50%
Scp-1 inhibitor: Scp-1 phosphatase inhibitors, primary screen, biochemical, colorimetric, uHTS | Carboxy-terminal domain RNA polymerase II polypeptide A small phosphatase 1 (Homo … | Recombinant Scp1, phosphopeptide, malachite green phosphate absorbance | inhibition, % at 20 µM | actives 0.88% (n = 340,000) | AID 493091, 2011;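 active means inhibition above about 50% at 20 µM, limit read from the data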;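 further: plate controls were DMSO wells with enzyme for no effect and wells lacking enzyme for full effect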
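Test system: SCP-1 phosphatase catalytic domain, residues 76-261 | Compound dosing: One concentration, 20 µM, with 1.0% DMSO | Schedule: 45 min room-temperature reaction, 5 min colour, 30 min stabiliser | Detection: Absorbance at 630 nm | Read-out basis: % inhibition of SCP-1 phosphate liberation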
LMPTP block: LMPTP phosphatase inhibitors, primary screen, biochemical, fluorescence intensity, uHTS | Low molecular weight phosphotyrosine protein phosphatase (Homo sapiens), P24666 | recombinant LMPTP-A, OMFP fluorogenic substrate | inhibition, % at 20 µM | actives 0.22% (n = 360,000);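 active means compounds that cut the enzyme signal by at least half of the control window in the single-dose screen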;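 further: plate controls were DMSO wells with enzyme plus substrate for no effect and substrate without enzyme for full effect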
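Test system: LMPTP-A, protein tyrosine phosphatase of low molecular weight; Input: 0.625 nM enzyme; Incubation: 50 min dark incubation at room temperature; Signal: endpoint fluorescence intensity from OMFP dephosphorylation; Read-out basis: % inhibition versus control wells.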
SUMO1-SIM PPI: modulators of SUMO1 protein-protein interactions, primary screen, biochemical, uHTS; SUMO1 binding to a labelled peptide, TR-FRET, 1 h; inhibition, % at 20 µM; actives 0.33% (n = 360,000); in the data active means inhibition above about 37%
HKDC1 inh: HKDC1 hexokinase inhibitors, primary screen, biochemical, fluorescence, uHTS. inhibition, % at 20 µM. recombinant HKDC1, G6PDH/diaphorase resazurin coupled fluorescence. Q2TB90. actives 0.16% (n = 340,000). AID 493160, 2011;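 active means inhibition above about 35% when tested at 20 µM, limit read from the data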;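 further: plate controls were DMSO wells with enzyme for no effect and DMSO wells lacking enzyme for full effect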
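Material – in-house recombinant HK5 (HKDC1) enzyme · Quantity – HKDC1 at 5 µg/mL · Buffer or medium – pH 8.0 Tris buffer with 10 mM MgCl2 · Reagent – glucose with 1 mM ATP · Dosing – single 20 µM dose · Times – reaction time 90 min, room temperature, protected from light · Technique – resorufin fluorescence at 613 nm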
STEP inh: STEP phosphatase inhibitors, primary screen, biochemical, fluorescence intensity, uHTS; recombinant STEP, OMFP fluorogenic substrate; inhibition, % at 20 µM; actives 0.25% (n = 360,000);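 active means inhibition at 20 µM, scaled per plate between control wells, above about 37%, limit read from the data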;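 further: 0% = DMSO with enzyme and substrate and 100% = substrate only without enzyme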
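Test system: STEP tyrosine phosphatase / Reagent: OMFP at 25 µM / Doses: 20 µM, 1% DMSO / Read-out: percent inhibition scaled to no-enzyme and uninhibited-enzyme controls, plate-pattern corrected / Detection: FITC-channel fluorescence of OMFP product / Medium: Bis-Tris buffer pH 6.0, 2.5 mM DTT, 0.005% Tween 20 / Schedule: 20 min at room temperature, dark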
An asterisk follows results filed as active; . = not tested or not shown.

SMILES	DNMT1 inh	Scp-1 inhibitor	LMPTP block	SUMO1-SIM PPI	HKDC1 inh	STEP inh
CN(C)[C@@H]1C(=O)C(C(N)=O)=C(O)[C@@]2(O)C(=O)C3=C(O)c4c(O)cccc4[C@@](C)(O)C3C[C@@H]12 (some centres undefined)	84*	1	41	37*	4	10
CC(C)c1ccc(N2C(=O)NC(=O)/C(=C\C=C\c3ccco3)C2=O)cc1	.	5	.	.	14	.
CN(C)[C@@H]1C(=O)C(C(N)=O)=C(O)[C@@]2(O)C(=O)C3=C(O)c4c(O)cccc4[C@@](C)(O)[C@H]3[C@H](O)[C@@H]12	97*	65*	66*	70*	24	34
CCn1nc(/C=C/c2ccccc2)nc2c(=O)n(C)c(=O)nc1-2	108*	-9	62*	35	3	69*
COc1ccc(N2C(=O)NC(=O)/C(=C\c3ccc([N+](=O)[O-])s3)C2=O)cc1	16	3	6	21	6	6
CN1CCN(C(=O)COc2ccc(S(=O)(=O)NC3CCCCC3)cc2Cl)CC1	-1	-8	-1	1	-4	-3
O=C1NC(=O)N(Cc2ccc(F)cc2)C(=O)/C1=C\c1ccc([N+](=O)[O-])s1	49	5	27	58*	12	6
NC(N)=Nc1ccc2[nH]c3c(c2c1)C[C@@]1(O)[C@H]2Cc4ccc(O)c5c4[C@@]1(CCN2CC1CC1)[C@H]3O5	27	99*	12	0	1	-2
CCn1nc(-c2cccs2)nc2c(=O)n(C)c(=O)nc1-2	119*	-7	63*	24	-31	65*
CC1([N+](=O)[O-])COP(=O)(Nc2cccc(F)c2)OC1 (centres undefined)	-1	0	-2	3	-5	-3
COC(=O)[C@@H]1N=C(c2ccc(OC)cc2)O[C@]12C(=O)N(Cc1ccc(OC)cc1)c1ccccc12	.	.	2	1	.	.
CCOc1cc2c(cc1OCC)-n1cccc1C(c1ccc(OC)c(O)c1)NC2 (centres undefined)	0	-3	-1	1	-5	-2
COC(=O)c1nc(-c2ccc3c(n2)C(=O)C(N)=C(OC)C3=O)c(N)c(-c2ccc(OC)c(OC)c2O)c1C	86*	-8	1	14	22	3
Cc1cc(C(C#N)c2ccc(Cl)cc2)c(Cl)cc1NC(=O)c1cc(I)cc(I)c1O (centres undefined)	74*	9	6	51*	6	10
COc1cccc(N2C(=O)NC(=O)/C(=C/c3ccc([N+](=O)[O-])s3)C2=O)c1	33	12	8	47*	2	3
CCC(=O)OC1(c2ccccc2)CCN(C)CC1C (centres undefined)	2	-9	1	-2	-5	1
COc1ccc(CN2C(=O)NC(=O)/C(=C/c3ccc([N+](=O)[O-])s3)C2=O)cc1	51*	14	35	65*	13	9
COc1ccc(N2C(=O)NC(=O)/C(=C/c3ccc([N+](=O)[O-])s3)C2=O)cc1	29	20	14	38*	5	5
O=C(O)c1ccc(NC(=O)N2C[C@H]3C[C@@H](C2)c2cccc(=O)n2C3)cc1	1	-1	1	-3	3	-6
COc1ccc(N2C(=O)/C(=C/c3ccc(N(C)C)o3)C(=O)NC2=S)cc1	5	2	14	-223	2	5
